RanGTP-Impb inh – inhibitors of RanGTP-importin-beta interaction, primary screen, biochemical, FRET, CFP-Ran, YFP-importin-beta, homogeneous; cell-free CFP-Ran/YFP-importin-beta FRET ratio; inhibition, % (concentration not given with the values); 300,000 compounds, 1.1% hits;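 active = more than half of the replicate wells show a fall in the fluorescence ratio signal beyond about 16%, limit read from the data, passing the limit was not always enough; inconclusive = exactly half of the replicate wells pass the set limit; inactive = fewer than half of replicates pass the limit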;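 also: 0% = DMSO wells and 100% = Ran loaded with GDP instead of GTP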
Hck-Nef inh – blocks Nef-activated human Hck kinase. inhibition, % at 20 µM. Recombinant Hck-YEEI plus Nef, Z-Lyte FRET kinase assay. 220,000 compounds, 0.68% hits. AID 463187. P08631;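 active = Hck-Nef kinase inhibition above about 50%, limit read from the data; inactive = inhibition below that limit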;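 also: 0% = DMSO with Hck plus Nef and 100% = Hck alone without Nef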
Runt-CBFb FRET – Runt domain-CBFb interaction inhibition. Cerulean-Runt/Venus-CBFb FRET ratio 530/480, 1 h. Q01196+Q13951. 220,000 compounds, 0.46% hits. inhibition, % at 20 µM;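 active = inhibition over about 50% at 20 µM in the single-dose screen, limit read from the data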;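 also: 0% = DMSO wells and 100% = excess unlabeled CBFb competitor control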
Target sequence (Q01196 whole entry, looked up, the tested form may be a part): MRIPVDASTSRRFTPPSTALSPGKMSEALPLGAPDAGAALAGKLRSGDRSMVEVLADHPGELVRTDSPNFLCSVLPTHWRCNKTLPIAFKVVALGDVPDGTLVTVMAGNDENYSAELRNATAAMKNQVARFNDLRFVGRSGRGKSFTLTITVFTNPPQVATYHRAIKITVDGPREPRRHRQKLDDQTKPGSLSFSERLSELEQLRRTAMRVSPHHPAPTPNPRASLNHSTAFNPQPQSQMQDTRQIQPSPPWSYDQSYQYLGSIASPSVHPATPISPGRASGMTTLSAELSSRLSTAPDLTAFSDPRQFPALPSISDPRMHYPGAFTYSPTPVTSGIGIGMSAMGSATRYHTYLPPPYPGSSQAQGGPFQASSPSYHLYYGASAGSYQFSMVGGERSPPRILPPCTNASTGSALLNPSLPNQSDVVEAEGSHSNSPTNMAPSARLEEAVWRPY
Target sequence (Q13951 whole entry, looked up, the tested form may be a part): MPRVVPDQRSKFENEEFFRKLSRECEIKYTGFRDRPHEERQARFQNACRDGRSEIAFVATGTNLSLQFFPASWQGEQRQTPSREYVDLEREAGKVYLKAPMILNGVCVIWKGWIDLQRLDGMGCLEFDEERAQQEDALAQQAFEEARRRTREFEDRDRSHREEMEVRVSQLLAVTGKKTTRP
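Reagent – Venus-CBFb binding partner, 100 nM · Assay system – Cerulean-tagged RUNX1 Runt domain (FRET donor) fusion protein · Input – 100 nM per protein · Incubation – two 1 h room-temperature incubations shielded from light · Measured by – FRET fluorescence · Medium – Tris buffer pH 7.5 with salts and BSA · Benchmarks – unlabeled CBFb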
Runt-SMMHC FRET – blocks binding of human RUNX1 Runt domain to CBFb-SMMHC; Q01196+Q13951; Cerulean-Runt/Venus-CBFb-SMMHC FRET ratio 530/480, 1 h; inhibition, % at 20 µM; 220,000 compounds, 0.74% hits;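 active = mean inhibition across duplicate retests at 20 µM reaching about 50%, limit read from the data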;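 also: 0% = DMSO wells and 100% = wells with excess untagged CBFb-SMMHC; inhibitors lower the FRET ratio by blocking Runt binding to CBFb-SMMHC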
* marks the source's active call; other numbers are inactive results. This is a sample that favours compounds with a hit; in the whole collection about 1.7% have one here.

What do the screens show for `N=c1c(C(=O)NCCc2ccccc2)cc2c(=O)n3ccccc3nc2n1Cc1ccco1`?
RanGTP-Impb inh: 74*

How did Cc1ccc2cc(C#N)c(NCCNC(=O)C3CCC3)nc2c1C do in these assays?
RanGTP-Impb inh: 19*; Hck-Nef inh: 8; Runt-CBFb FRET: 38; Runt-SMMHC FRET: 78*

How did CCCCCCc1cc2cc(-c3nnc(-c4ccccc4OC)o3)c(=O)oc2cc1O do in these assays?
RanGTP-Impb inh: 136*; Hck-Nef inh: 3; Runt-CBFb FRET: 18; Runt-SMMHC FRET: 58*

Results for CCOC(=O)c1cnn(C)c1NC(=O)c1ccc([N+](=O)[O-])cc1 ?
RanGTP-Impb inh: -1

Results for O=C1/C(=C\c2ccco2)NC(=S)N1c1ccccc1 ?
RanGTP-Impb inh: 0; Hck-Nef inh: 53*; Runt-CBFb FRET: 10; Runt-SMMHC FRET: -13

Results for Cc1sc(NC(=O)CN2CCOCC2)c(C#N)c1C ?
RanGTP-Impb inh: 1; Hck-Nef inh: -19; Runt-CBFb FRET: 0; Runt-SMMHC FRET: 0

What do the screens show for `CCN(c1ccccc1)S(=O)(=O)c1cc(C(=O)OC(C)C(=O)Nc2ccc3c(c2)OCCO3)ccc1C` (centres undefined)?
RanGTP-Impb inh: -2; Hck-Nef inh: 3; Runt-CBFb FRET: 0; Runt-SMMHC FRET: 2

How did COC(=O)/C(C#N)=C/c1c(N2CCN(c3ccccc3)CC2)nc2c(C)cccn2c1=O do in these assays?
RanGTP-Impb inh: 3

How did Cc1nc2sc(C(=O)c3ccccc3)c(N)c2c(C)c1C do in these assays?
RanGTP-Impb inh: 0; Hck-Nef inh: 6; Runt-CBFb FRET: 54*; Runt-SMMHC FRET: 3

How did C=CCc1c(O)c(CC)cc2c(C)cc(=O)oc12 do in these assays?
RanGTP-Impb inh: 62*; Hck-Nef inh: 106*; Runt-CBFb FRET: 47; Runt-SMMHC FRET: 80*

Results for O=c1cc(N2CCc3ccccc3C2)[nH]c(=O)n1-c1ccccc1Cl ?
RanGTP-Impb inh: 80*; Hck-Nef inh: 1; Runt-CBFb FRET: 16; Runt-SMMHC FRET: 27

What do the screens show for `CC(=O)c1cc(CC(=O)N2CCc3c([nH]c4ccccc34)C2c2ccccn2)cs1` (centres undefined)?
RanGTP-Impb inh: 1; Hck-Nef inh: 21

What do the screens show for `COc1cc2ccccc2nn1`?
RanGTP-Impb inh: 65*; Hck-Nef inh: -31; Runt-CBFb FRET: 10; Runt-SMMHC FRET: 82*

Results for CCCCC1OC23CCCCC2C(C#N)(C(=N)O3)C1(C#N)C#N (centres undefined) ?
RanGTP-Impb inh: 24*; Hck-Nef inh: 1; Runt-CBFb FRET: 19; Runt-SMMHC FRET: 32

What do the screens show for `CCOC(=O)CCc1c(C)c2ccc(OCC(=O)N(CC)CC)c(C)c2oc1=O`?
RanGTP-Impb inh: -3; Hck-Nef inh: -3; Runt-CBFb FRET: 1; Runt-SMMHC FRET: -1

How did Cc1cccc(-n2c(N)c(C(=O)NCCN3CCOCC3)c3nc4ccccc4nc32)c1 do in these assays?
RanGTP-Impb inh: 85*; Hck-Nef inh: 27; Runt-CBFb FRET: 79*; Runt-SMMHC FRET: 61*

What do the screens show for `COC(=O)c1ccc(Oc2c(C(F)(F)F)oc3c(CN4CCN(C)CC4)c(O)ccc3c2=O)cc1`?
RanGTP-Impb inh: 39*; Hck-Nef inh: -1; Runt-CBFb FRET: -9; Runt-SMMHC FRET: -31

Results for Cc1cccc(C)c1NC(=O)CSc1nnc(-c2cnccn2)n1C ?
RanGTP-Impb inh: 4

Results for Cc1cc(NC(=O)C2CC2)n(-c2nc3ccccc3s2)n1 ?
RanGTP-Impb inh: -1; Hck-Nef inh: 19; Runt-CBFb FRET: -3; Runt-SMMHC FRET: 2

What do the screens show for `CC(C)(C)c1ccccc1NC(=S)NC1CCCC1`?
RanGTP-Impb inh: -2

How did CCOC(=O)CCc1c(C)c2ccc(O)cc2oc1=O do in these assays?
RanGTP-Impb inh: 1; Hck-Nef inh: 90*; Runt-CBFb FRET: 40; Runt-SMMHC FRET: 91*

How did Cc1ccc(S(=O)(=O)c2c(N)n(CCCN(C)C)c3nc4ccccc4nc23)cc1 do in these assays?
RanGTP-Impb inh: 1; Hck-Nef inh: 94*; Runt-CBFb FRET: 8; Runt-SMMHC FRET: 21

Results for O=C(O)CN1C(=O)C2C3CC(C2C1=O)C1C(c2ccc(Cl)cc2)c2sc(=O)[nH]c2SC31 (centres undefined) ?
RanGTP-Impb inh: 73*; Hck-Nef inh: 23; Runt-CBFb FRET: 42; Runt-SMMHC FRET: 27

How did CCCSc1ccc(-c2nn(-c3ccccc3)cc2/C=C(/C#N)C(=O)NCCCOC)cc1 do in these assays?
RanGTP-Impb inh: 4; Hck-Nef inh: 6; Runt-CBFb FRET: -14; Runt-SMMHC FRET: -16
